Source: ChEMBL document CHEMBL3352776, “Synthesis and biological evaluation of novel chiral diazepine derivatives as bombesin receptor subtype-3 (BRS-3) agonists incorporating an antedrug approach” (Bioorg Med Chem, 2015)
In brackets after ≈: the same amount, converted by molar mass.

How the values were obtained:
[1] = system: Mus musculus; experiment: Drug metabolism in mouse assessed as ratio of compound to 2-[(5R)-4-[2-(3-hydroxyphenyl)acetyl]-8-(trifluoromethyl)-1,2,3,5-tetrahydropyrido[2,3-e][1,4]diazepin-5-yl]acetic acid at 30 mg/kg, po; type: ADME, organism-based; set-up: dose 30 mg/kg, route oral; settings: in vivo
[2] = system: Mus musculus; experiment: Cmax in mouse assessed as 2-[(5R)-4-[2-(3-hydroxyphenyl)acetyl]-8-(trifluoromethyl)-1,2,3,5-tetrahydropyrido[2,3-e][1,4]diazepin-5-yl]acetic acid inactive metabolite at 30 mg/kg, po; type: ADME, organism-based; set-up: dose 30 mg/kg, route oral; settings: in vivo
[3] = biological target: T1, Bombesin receptor subtype-3 (Homo sapiens, UniProt P32247); experiment: Agonist activity at human BRS3 expressed in CHO-K1 cells by IP-One HTRF assay; type: cell-based
T1 sequence (P32247 whole entry): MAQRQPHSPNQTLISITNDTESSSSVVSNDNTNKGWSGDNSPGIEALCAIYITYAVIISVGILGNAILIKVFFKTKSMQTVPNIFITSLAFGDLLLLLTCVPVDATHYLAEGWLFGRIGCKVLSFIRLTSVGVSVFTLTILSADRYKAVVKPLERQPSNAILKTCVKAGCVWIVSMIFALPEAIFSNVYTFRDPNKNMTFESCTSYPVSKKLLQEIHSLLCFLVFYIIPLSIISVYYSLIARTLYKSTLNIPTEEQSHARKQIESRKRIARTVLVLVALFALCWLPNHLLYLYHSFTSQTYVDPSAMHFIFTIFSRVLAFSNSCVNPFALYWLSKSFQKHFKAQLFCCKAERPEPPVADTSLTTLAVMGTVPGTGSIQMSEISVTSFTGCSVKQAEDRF

[4] = biological target: T2, Bombesin receptor subtype-3 (Mus musculus, UniProt O54798); experiment: Agonist activity at mouse BRS3 expressed in CHO-K1 cells by IP-One HTRF assay; type: cell-based
T2 sequence (O54798 whole entry): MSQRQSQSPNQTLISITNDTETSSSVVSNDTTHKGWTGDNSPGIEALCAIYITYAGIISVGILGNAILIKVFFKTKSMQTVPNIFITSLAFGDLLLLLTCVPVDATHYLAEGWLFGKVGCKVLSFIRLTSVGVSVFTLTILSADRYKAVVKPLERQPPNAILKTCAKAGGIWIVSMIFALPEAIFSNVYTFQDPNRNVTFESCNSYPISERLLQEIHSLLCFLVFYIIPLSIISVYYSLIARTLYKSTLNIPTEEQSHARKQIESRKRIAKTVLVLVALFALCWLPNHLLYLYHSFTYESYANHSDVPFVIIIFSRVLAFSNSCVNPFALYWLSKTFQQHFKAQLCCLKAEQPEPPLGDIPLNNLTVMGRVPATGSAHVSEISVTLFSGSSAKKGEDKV

[5] = Cmax in mouse at 30 mg/kg, po; type: ADME, organism-based; set-up: dose 30 mg/kg, route oral; settings: in vivo
[6] = system: Mus musculus; experiment: Cmax in mouse assessed as 3-[2-[(5R)-5-(carboxymethyl)-8-(trifluoromethyl)-1,2,3,5-tetrahydropyrido[2,3-e][1,4]diazepin-4-yl]-2-oxoethyl]benzoic acid inactive metabolite at 30 mg/kg, po; type: ADME, organism-based; set-up: dose 30 mg/kg, route oral; settings: in vivo
In short: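 Mice acclimated 7–11 days with free access to chow and tap water, then given the ester parent orally at 30 mg/kg as a suspension in 0.5 (w/v)% methyl cellulose 400. Plasma was stored at −20 °C. The carboxylic acid metabolite was quantified in plasma by LC–MS/MS. Cmax is the average of 2 or 3 mice.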

[7] = system: Mus musculus; experiment: Drug metabolism in mouse assessed as ratio of compound to 3-[2-[(5R)-5-(carboxymethyl)-8-(trifluoromethyl)-1,2,3,5-tetrahydropyrido[2,3-e][1,4]diazepin-4-yl]-2-oxoethyl]benzoic acid inactive metabolites at 30 mg/kg, po; type: ADME, organism-based; set-up: dose 30 mg/kg, route oral; settings: in vivo
[8] = system: Mus musculus; experiment: Half life in mouse assessed as 2-[(5R)-4-[2-(3-Hydroxyphenyl)acetyl]-8-(trifluoromethyl)-1,2,3,5-tetrahydropyrido[2,3-e][1,4]diazepin-5-yl]acetic acid at 30 mg/kg, po; type: ADME, organism-based; set-up: dose 30 mg/kg, route oral; settings: in vivo
[9] = Fraction unbound in mouse plasma; type: ADME, cell-free
In short: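 Unbound fraction measured in mouse plasma.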

[10] = Solubility of the compound in JP2; type: physicochemical
[11] = system: Mus musculus; experiment: AUC in mouse assessed as 2-[(5R)-4-[2-(3-Hydroxyphenyl)acetyl]-8-(trifluoromethyl)-1,2,3,5-tetrahydropyrido[2,3-e][1,4]diazepin-5-yl]acetic acid at 30 mg/kg, po; type: ADME, organism-based, Plasma; set-up: dose 30 mg/kg, route oral; settings: in vivo
[12] = (§1) AUC in mouse at 30 mg/kg, po; type: ADME, organism-based, Plasma; set-up: dose 30 mg/kg, route oral; settings: plasma
[13] = (§2) Half life in mouse at 30 mg/kg, po; type: ADME, organism-based; set-up: dose 30 mg/kg, route oral; settings: in vivo
[14] = system: Mus musculus; experiment: Tmax in mouse assessed as 2-[(5R)-4-[2-(3-hydroxyphenyl)acetyl]-8-(trifluoromethyl)-1,2,3,5-tetrahydropyrido[2,3-e][1,4]diazepin-5-yl]acetic acid at 30 mg/kg, po; type: ADME, organism-based; set-up: dose 30 mg/kg, route oral; settings: in vivo
[15] = Tmax in mouse at 30 mg/kg, po; type: ADME, organism-based; set-up: dose 30 mg/kg, route oral; settings: in vivo
[16] = system: Canis familiaris; experiment: Cardiotoxicity in beagle dog assessed as blood pressure at 3 mg/kg/3 ml, iv for 30 mins; type: toxicity, organism-based, Canis lupus familiaris; set-up: route intravenous; settings: in vivo, 0.5 h
In short: (§3)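 Dogs were anaesthetized with halothane (0.5–1.5% end-tidal) after iv thiopental 30 mg/kg. Compound was dispersed at 1 mg/mL in 20% hydroxypropyl-β-cyclodextrin and infused into the femoral vein at 3 mg/kg/3 mL over 30 min. Femoral artery HR and mean BP were recorded for 60 min, normalized to the 0-min value; n = 2.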

[17] = system: Mus musculus; experiment: Antiobesity activity in C57BL/6N mouse assessed as reduction in food intake at 30 mg/kg, po single dose; type: functional
In short: (§4)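 Male C57BL/6N mice, 7 weeks old, were fasted 16 h, housed singly and habituated 1 h. They then received a single oral dose (1, 3, 10, 30 mg/kg) or vehicle (0.5% methylcellulose). Chow was given 1 h later and cumulative intake over 6 h was recorded. n = 4–5; Dunnett's test versus vehicle.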

[18] = system: Mus musculus; experiment: as §1; type: ADME, organism-based, Plasma; set-up: dose 30 mg/kg, route oral; settings: in vivo, BLD = below limit of detection
[19] = system: Mus musculus; experiment: Antiobesity activity in po dosed C57BL/6N mouse assessed as anorectic effect; type: functional, organism-based; in short: as §4
[20] = system: Canis familiaris; experiment: Cardiotoxicity in beagle dog assessed as heart rate at 3 mg/kg/3 ml, iv for 30 mins; type: toxicity, organism-based, Canis lupus familiaris; set-up: route intravenous; settings: in vivo, 0.5 h; in short: as §3
[21] = system: Mus musculus; experiment: as §2; type: ADME, organism-based; set-up: dose 30 mg/kg, route oral; settings: in vivo, BLD = below limit of detection

SMILES	Ratio [1]	Cmax [2]	EC50 [3]	EC50 [4]	Cmax [5]	Cmax [6]	Ratio [7]	further results
O=C(O)C[C@@H]1c2ccc(C(F)(F)F)nc2NCCN1C(=O)Cc1cccc(OC(=O)CC2CC2)c1	0	607 nM	42 nM	81 nM				
O=C(O)C[C@@H]1c2ccc(C(F)(F)F)nc2NCCN1C(=O)Cc1cccc(C(=O)O)c1			> 10000 nM	> 10000 nM				
CC(C)(C)CC(=O)Oc1cccc(CC(=O)N2CCNc3nc(C(F)(F)F)ccc3[C@H]2CC(=O)O)c1	0.179	32.5 nM	8.7 nM	20 nM	5.8 nM			
CCCCC(=O)Oc1cccc(CC(=O)N2CCNc3nc(C(F)(F)F)ccc3[C@H]2CC(=O)O)c1	0.0175	1630 nM	19 nM	35 nM	28.5 nM			
CCCCOC(=O)c1cccc(CC(=O)N2CCNc3nc(C(F)(F)F)ccc3[C@H]2CC(=O)O)c1			4 nM	5.6 nM	28.5 nM	1630 nM	0.0175	
O=C(O)C[C@@H]1c2ccc(C(F)(F)F)nc2NCCN1C(=O)Cc1cccc(O)c1			> 10000 nM	> 10000 nM	40 nM			t1/2 [8]: 15 min; fraction unbound [9]: > 0.3; solubility [10]: 780 µg/mL (≈ 1910 µM); AUC [11]: 1230 ng·h/mL; AUC [12]: 1230 ng·h/mL; half-life [13]: 15 min; Tmax [14]: 15 min; Tmax [15]: 15 min
CC(C)CC(=O)Oc1cccc(CC(=O)N2CCNc3nc(C(F)(F)F)ccc3[C@H]2CC(=O)O)c1	0	1260 nM	12 nM	43 nM				fraction unbound [9]: 0.108; Activity [16]: Non-toxic; solubility [10]: 900 µg/mL (≈ 1820 µM); inhibition in vivo at 30 mg/kg [17]: 30%; AUC [18]: BLD; inhibition [19]: Dose-dependent effect; Activity [20]: Non-toxic; t1/2 [21]: BLD
CC(C)COC(=O)c1cccc(CC(=O)N2CCNc3nc(C(F)(F)F)ccc3[C@H]2CC(=O)O)c1			4.2 nM	5.4 nM	30.8 nM	2120 nM	0.0145	
CC(C)OC(=O)c1cccc(CC(=O)N2CCNc3nc(C(F)(F)F)ccc3[C@H]2CC(=O)O)c1			40 nM	45 nM	1240 nM	918 nM	1.35	
CC(C)C(=O)Oc1cccc(CC(=O)N2CCNc3nc(C(F)(F)F)ccc3[C@H]2CC(=O)O)c1	0	680 nM	68 nM	282 nM				
CC(C)(C)COC(=O)c1cccc(CC(=O)N2CCNc3nc(C(F)(F)F)ccc3[C@H]2CC(=O)O)c1			5.6 nM	8.1 nM	12.7 nM	197 nM	0.0643	
O=C(O)C[C@@H]1c2ccc(C(F)(F)F)nc2NCCN1C(=O)Cc1cccc(C(=O)OCC2CC2)c1			3.4 nM	3.7 nM	39.3 nM	300 nM	0.131	
CC(C)COc1cccc(CC(=O)N2CCNc3nc(C(F)(F)F)ccc3[C@H]2CC(=O)O)c1								Activity [16]: Toxic; Activity [20]: Toxic
